# Calls of active or inactive are those of the source. No cut-off for these calls is given here.
# Key:
# [1] = target: T1, Protein cereblon/Poly [ADP-ribose] polymerase 1 (Homo sapiens, UniProt P09874+Q96SW2); assay: Protac activity at CRBN/PARP1 in human SW620 cells assessed as reduction in PARP1 protein level at 0.01 to 10 uM incubated for 12 hrs by western blot analysis; type: cell-based; settings: SW-620, dose microM 0.01-10, time 12.0 hrs
# Outline: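 MDA-MB-436 or SW620 cells dosed at 1, 10, 100, 1000 nM and 10 µM for 12 h; PARP1 assessed by western blot of RIPA lysates (20-30 µg protein), β-tubulin as loading control.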
# Target sequence in this assay (P09874 2-1014 limits assumed): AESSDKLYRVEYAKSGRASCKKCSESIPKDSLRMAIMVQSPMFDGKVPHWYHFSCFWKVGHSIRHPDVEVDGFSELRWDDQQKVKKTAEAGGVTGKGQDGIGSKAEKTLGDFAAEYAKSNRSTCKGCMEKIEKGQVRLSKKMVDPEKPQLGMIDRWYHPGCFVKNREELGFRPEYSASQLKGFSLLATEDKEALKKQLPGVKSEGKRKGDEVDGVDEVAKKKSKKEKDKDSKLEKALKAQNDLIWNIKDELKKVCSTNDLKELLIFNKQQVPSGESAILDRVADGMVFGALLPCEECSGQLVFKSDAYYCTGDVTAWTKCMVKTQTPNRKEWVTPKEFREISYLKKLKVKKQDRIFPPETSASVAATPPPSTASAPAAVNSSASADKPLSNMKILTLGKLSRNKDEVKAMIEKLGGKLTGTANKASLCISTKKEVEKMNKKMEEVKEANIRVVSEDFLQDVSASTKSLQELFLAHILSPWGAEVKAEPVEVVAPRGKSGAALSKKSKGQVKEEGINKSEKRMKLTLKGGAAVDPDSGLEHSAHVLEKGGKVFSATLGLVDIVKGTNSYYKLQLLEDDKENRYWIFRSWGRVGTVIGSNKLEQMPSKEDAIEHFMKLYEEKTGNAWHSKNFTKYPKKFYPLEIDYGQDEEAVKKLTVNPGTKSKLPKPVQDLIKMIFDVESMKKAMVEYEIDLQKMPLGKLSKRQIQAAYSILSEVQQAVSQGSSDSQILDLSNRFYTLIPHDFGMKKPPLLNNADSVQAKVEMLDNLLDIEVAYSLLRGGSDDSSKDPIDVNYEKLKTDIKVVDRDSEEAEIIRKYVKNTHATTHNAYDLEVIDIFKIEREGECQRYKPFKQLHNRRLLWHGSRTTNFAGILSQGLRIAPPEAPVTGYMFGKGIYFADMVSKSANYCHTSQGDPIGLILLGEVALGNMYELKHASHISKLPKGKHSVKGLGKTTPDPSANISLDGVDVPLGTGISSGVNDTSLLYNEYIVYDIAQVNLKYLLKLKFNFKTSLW
# Target sequence in this assay (Q96SW2 whole entry partner): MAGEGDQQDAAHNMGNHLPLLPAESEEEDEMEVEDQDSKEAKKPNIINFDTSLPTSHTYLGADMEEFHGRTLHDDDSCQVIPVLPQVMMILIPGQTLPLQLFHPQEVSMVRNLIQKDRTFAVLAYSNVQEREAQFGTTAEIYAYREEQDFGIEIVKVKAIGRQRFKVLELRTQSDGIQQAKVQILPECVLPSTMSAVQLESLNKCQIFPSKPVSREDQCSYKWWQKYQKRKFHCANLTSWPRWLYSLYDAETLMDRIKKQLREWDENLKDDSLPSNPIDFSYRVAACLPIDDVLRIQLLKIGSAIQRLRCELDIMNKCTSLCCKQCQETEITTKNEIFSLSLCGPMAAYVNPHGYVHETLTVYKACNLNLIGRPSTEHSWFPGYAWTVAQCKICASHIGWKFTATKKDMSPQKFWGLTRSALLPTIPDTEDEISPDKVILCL
# [2] = target: T1, Protein cereblon/Poly [ADP-ribose] polymerase 1; assay: Protac activity at CRBN/PARP1 in human Capan1 cells assessed as PARP1 protein degradation at 1 to 10 nM incubated for 24 hrs by western blot analysis; type: cell-based; settings: CAPAN-1, dose nM 1-10, time 24.0 hrs
# Outline: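 Capan-1 cells were treated 24 h (1-1000 nM, or a wider dose range for DC50). Lysis was in RIPA buffer with protease inhibitors, and 20-30 μg protein was blotted. PARP1 was normalized to β-tubulin and to DMSO control, quantified by densitometry. DC50 came from two independent experiments.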
# Target sequence in this assay (P09874 2-1014 limits assumed): as the sequence (P09874 2-1014 limits assumed) above
# Target sequence in this assay (Q96SW2 whole entry partner): as the sequence (Q96SW2 whole entry partner) above
# [3] = test system: SW-620; assay: Potentiation of TMZ induced antitumor activity against SW-620 cells xenografted in Balb/c mouse assessed as tumor growth suppression administered intraperitoneally once daily for 5 days; type: functional; settings: dose mg/kg 5-10, time 5.0 day
# Outline: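 Male BALB/c nude mice carried SW620 xenografts (6×10^6 cells s.c.), randomized at ~150 mm³ (6 per group). TMZ 50 mg/kg was given orally once daily on days 0-4, 45 min after the partner drug. Partners were 5 or 10 mg/kg intraperitoneally or 10 mg/kg by oral gavage, daily for 5 days. Vehicle was 5% DMSO/20% PEG400/10% Cremophor EL/65% saline. Tumor volume and body weight were recorded 2-3 times weekly.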
# [4] = target: T1, Protein cereblon/Poly [ADP-ribose] polymerase 1; assay: Protac activity at CRBN/PARP1 in human PC-3 cells assessed as induction of PARP1 degradation at 30 nM incubated for 1 to 24 hrs by Western blot analysis; type: cell-based; settings: time hrs 1-24
# Target sequence in this assay (P09874 2-1014 limits assumed): as the sequence (P09874 2-1014 limits assumed) above
# Target sequence in this assay (Q96SW2 whole entry partner): as the sequence (Q96SW2 whole entry partner) above
# [5] = target: T1, Protein cereblon/Poly [ADP-ribose] polymerase 1; assay: Protac activity at CRBN/PARP1 in human 22Rv1 cells assessed as induction of PARP1 degradation at 30 nM incubated for 1 to 24 hrs by Western blot analysis; type: cell-based; settings: time hrs 1-24
# Target sequence in this assay (P09874 2-1014 limits assumed): as the sequence (P09874 2-1014 limits assumed) above
# Target sequence in this assay (Q96SW2 whole entry partner): as the sequence (Q96SW2 whole entry partner) above
# [6] = target: T1, Protein cereblon/Poly [ADP-ribose] polymerase 1; assay: Protac activity at CRBN/PARP1 in human SW-620 cells assessed as induction of PARP1 degradation at 30 nM measured after 2 hrs by Western blot analysis
# Target sequence in this assay (P09874 2-1014 limits assumed): as the sequence (P09874 2-1014 limits assumed) above
# Target sequence in this assay (Q96SW2 whole entry partner): as the sequence (Q96SW2 whole entry partner) above
# [7] = target: T1, Protein cereblon/Poly [ADP-ribose] polymerase 1; assay: Protac activity at CRBN/PARP1 in human SW-620 cells assessed as induction of PARP1 degradation at 30 nM incubated for 24 hrs in presence of proteasome inhibitor MG132 by Western blot analysis; type: cell-based
# Target sequence in this assay (P09874 2-1014 limits assumed): as the sequence (P09874 2-1014 limits assumed) above
# Target sequence in this assay (Q96SW2 whole entry partner): as the sequence (Q96SW2 whole entry partner) above
# [8] = test system: MDA-MB-231; assay: Antiproliferation activity against human MDA-MB-231 assessed as cell growth inhibition incubated for 7 days by CCK-8 assay; type: functional, cell-based; settings: time 7.0 day
# Outline: (§1)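 Cells were sub-cultured at least twice and seeded for 24 h before dosing. Compounds came from 10 mM DMSO stocks, given as 10 points of 3-fold serial dilution starting at 10-20 μM. Incubation was about 7 days (Capan-1 13 days) at 37 °C, 5% CO2. Read-out was CCK-8 absorbance at 450 nm, as % growth versus DMSO wells (duplicate wells). IC50 was fitted by nonlinear regression; three independent experiments.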
# [9] = target: T1, Protein cereblon/Poly [ADP-ribose] polymerase 1; assay: Protac activity at CRBN/PARP1 in human PC-3 cells assessed as induction of PARP1 degradation measured after 24 hrs by Western blot analysis; type: cell-based
# Outline: (§2)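 Concentration-response over a wide range, 24 h exposure; PARP1 quantified by western blot and normalized to β-tubulin density; DC50 derived from two biologically independent experiments.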
# Target sequence in this assay (P09874 whole entry): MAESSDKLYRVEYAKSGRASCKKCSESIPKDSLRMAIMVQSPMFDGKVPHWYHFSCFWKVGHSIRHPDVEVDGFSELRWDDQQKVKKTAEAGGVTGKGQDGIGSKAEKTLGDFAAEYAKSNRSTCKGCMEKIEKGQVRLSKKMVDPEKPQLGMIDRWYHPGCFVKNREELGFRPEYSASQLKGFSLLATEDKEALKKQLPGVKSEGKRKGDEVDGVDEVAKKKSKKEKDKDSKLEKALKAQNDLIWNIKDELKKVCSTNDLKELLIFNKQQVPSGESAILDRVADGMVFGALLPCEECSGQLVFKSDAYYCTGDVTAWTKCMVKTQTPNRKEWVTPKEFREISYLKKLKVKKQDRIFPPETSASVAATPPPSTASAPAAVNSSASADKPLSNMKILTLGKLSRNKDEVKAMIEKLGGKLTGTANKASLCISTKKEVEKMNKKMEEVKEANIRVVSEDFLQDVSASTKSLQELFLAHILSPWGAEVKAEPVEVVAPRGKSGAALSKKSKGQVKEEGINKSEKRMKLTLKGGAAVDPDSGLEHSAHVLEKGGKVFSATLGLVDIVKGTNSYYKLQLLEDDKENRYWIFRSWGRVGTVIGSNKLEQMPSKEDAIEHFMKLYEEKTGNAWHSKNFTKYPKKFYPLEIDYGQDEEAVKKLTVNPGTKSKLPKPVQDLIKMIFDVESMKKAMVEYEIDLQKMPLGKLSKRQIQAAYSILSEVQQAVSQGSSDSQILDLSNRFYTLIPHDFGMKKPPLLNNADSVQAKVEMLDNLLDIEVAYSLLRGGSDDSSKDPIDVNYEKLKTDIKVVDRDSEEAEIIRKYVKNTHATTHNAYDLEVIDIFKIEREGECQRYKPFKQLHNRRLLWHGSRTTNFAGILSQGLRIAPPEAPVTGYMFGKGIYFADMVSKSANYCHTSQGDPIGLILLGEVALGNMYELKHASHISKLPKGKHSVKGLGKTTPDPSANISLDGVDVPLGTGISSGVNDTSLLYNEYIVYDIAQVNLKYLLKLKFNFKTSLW
# Target sequence in this assay (Q96SW2 whole entry): as the sequence (Q96SW2 whole entry partner) above
# [10] = target: T1, Protein cereblon/Poly [ADP-ribose] polymerase 1; assay: Protac activity at CRBN/PARP1 in human LNCaP cells assessed as induction of PARP1 degradation measured after 24 hrs by Western blot analysis; type: cell-based; outline: as §2
# Target sequence in this assay (P09874 whole entry): as the sequence (P09874 whole entry) above
# Target sequence in this assay (Q96SW2 whole entry): as the sequence (Q96SW2 whole entry partner) above
# [11] = AUC (0 to infinity) in ICR mouse at 25 mg/kg, ip by LC-tandem mass spectrometry analysis; type: ADME, organism-based; design: time infinity, route intraperitoneal, dose 25 mg/kg; settings: in vivo
# Outline: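 Female ICR mice (20-23 g, 6-7 weeks old, n = 3) received a single 25 mg/kg intraperitoneal dose formulated in 5% DMSO/15% Solutol HS15/80% D5W. Plasma was sampled at 0.5, 1, 2, 4, 6, 8 and 24 h and protein-precipitated with methanol. Compound was quantified by LC-MS/MS against a standard curve.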
# [12] = target: T1, Protein cereblon/Poly [ADP-ribose] polymerase 1; assay: Protac activity at CRBN/PARP1 in human MDA-MB-436 cells assessed as induction of PARP1 degradation at 30 nM incubated for 24 hrs in presence of NEDD8-activating E1 enzyme inhibitor MLN4924 by Western blot analysis
# [13] = target: T1, Protein cereblon/Poly [ADP-ribose] polymerase 1; assay: Protac activity at CRBN/PARP1 in human MDA-MB-436 cells assessed as induction of PARP1 degradation at 30 nM measured within 1 hr by Western blot analysis; type: cell-based; settings: time hrs <=1
# Outline: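 Time course at 30 nM in MDA-MB-436 or SW620 cells; PARP1 immunoblotted at successive time points, β-tubulin as loading control.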
# [14] = Tmax in ICR mouse at 25 mg/kg, ip by LC-tandem mass spectrometry analysis; type: ADME, organism-based; settings: in vivo
# Outline: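 Female ICR mice (20-23 g, 6-7 weeks, n = 3) given a single 25 mg/kg ip dose in 5% DMSO/15% Solutol HS15/80% D5W; plasma at 0.5, 1, 2, 4, 6, 8 and 24 h, protein precipitated with methanol, drug quantified by LC-MS/MS against a standard curve.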
# [15] = test system: HEK293; assay: Cytotoxicity against human HEK293 cells assessed as cell viability incubated for 120 hrs by CCK-8 assay; type: cell-based; settings: hek293, 120 h
# [16] = test system: SW-620; assay: Antiproliferation activity against human SW620 assessed as cell growth inhibition incubated for 7 days by CCK-8 assay; type: functional, cell-based; settings: time 7.0 day; outline: as §1
# [17] = target: T1, Protein cereblon/Poly [ADP-ribose] polymerase 1; assay: Protac activity at CRBN/PARP1 in human MDA-MB-468 cells assessed as induction of PARP1 degradation at 30 nM incubated for 1 to 24 hrs by Western blot analysis; type: cell-based; settings: time hrs 1-24
# [18] = test system: LNCaP; assay: Antiproliferation activity against human LNCAP assessed as cell growth inhibition incubated for 7 days by CCK-8 assay; type: functional, cell-based; settings: time 7.0 day; outline: as §1
# [19] = test system: CAPAN-1; assay: Induction of DNA damage in human Capan1 cells assessed as increase in gammaH2AX foci formation incubated for 24 hrs by Western blot analysis; type: functional, cell-based; settings: dose microM 0.1-10, time 24.0 hrs
# Outline: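 MDA-MB-436 (BRCA1-/-) or Capan-1 (BRCA2-/-) cells were treated 24 h at the indicated concentrations. Lysis was in RIPA buffer with protease inhibitors, and 20-30 μg protein was run on SDS-PAGE. Blots were probed for γH2AX, with β-tubulin as the loading control, and detected by ECL.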
# [20] = target: T1, Protein cereblon/Poly [ADP-ribose] polymerase 1; assay: Protac activity at CRBN/PARP1 in human CAPAN-1 cells assessed as induction of PARP1 degradation at 100 nM measured after 6 hrs by Western blot analysis; type: cell-based
# Outline: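 Capan-1 cells were treated with 100 nM over a time course. PARP1 was measured by western blot and normalized to β-tubulin.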
smiles,measurement,setting,value
O=C(CCCCCCCCCCC(=O)N1CCN(C(=O)c2cc(Cc3n[nH]c(=O)c4ccccc34)ccc2F)CC1)NCCNc1cccc2c1C(=O)N(C1CCC(=O)NC1=O)C2=O (stereo not given),Activity,[1],Active
same,Activity,[2],Active
same,Activity,[3],Dose-dependent effect
same,Activity,[4],Active
same,Activity,[5],Active
same,Activity,[6],Active
same,Activity,[7],inactive
same,Activity,[8],Active
same,DC50,[9],0.578 nM
same,DC50,[10],1.08 nM
same,AUC(0-inf),[11],5360 ng·h/mL
same,Activity,[12],inactive
same,Activity,[13],Active
same,Tmax,[14],15 min
same,Activity,[15],Non-Toxic
same,Activity,[16],Active
same,Activity,[17],Active
same,Activity,[18],Active
same,Activity,[19],Dose-dependent effect
same,Activity,[20],Active

# — ChEMBL document CHEMBL4699498 (J Med Chem, 2020)
